Reference: ChEMBL document CHEMBL1129587, “(Carboxyalkyl)benzyl propargyl ethers as selective inhibitors of leukocyte-type 12-lipoxygenases” (J Med Chem, 1996)

Molecular target: T1, Arachidonate 12-lipoxygenase (Sus scrofa, UniProt P16469)
T1 sequence (P16469 whole entry): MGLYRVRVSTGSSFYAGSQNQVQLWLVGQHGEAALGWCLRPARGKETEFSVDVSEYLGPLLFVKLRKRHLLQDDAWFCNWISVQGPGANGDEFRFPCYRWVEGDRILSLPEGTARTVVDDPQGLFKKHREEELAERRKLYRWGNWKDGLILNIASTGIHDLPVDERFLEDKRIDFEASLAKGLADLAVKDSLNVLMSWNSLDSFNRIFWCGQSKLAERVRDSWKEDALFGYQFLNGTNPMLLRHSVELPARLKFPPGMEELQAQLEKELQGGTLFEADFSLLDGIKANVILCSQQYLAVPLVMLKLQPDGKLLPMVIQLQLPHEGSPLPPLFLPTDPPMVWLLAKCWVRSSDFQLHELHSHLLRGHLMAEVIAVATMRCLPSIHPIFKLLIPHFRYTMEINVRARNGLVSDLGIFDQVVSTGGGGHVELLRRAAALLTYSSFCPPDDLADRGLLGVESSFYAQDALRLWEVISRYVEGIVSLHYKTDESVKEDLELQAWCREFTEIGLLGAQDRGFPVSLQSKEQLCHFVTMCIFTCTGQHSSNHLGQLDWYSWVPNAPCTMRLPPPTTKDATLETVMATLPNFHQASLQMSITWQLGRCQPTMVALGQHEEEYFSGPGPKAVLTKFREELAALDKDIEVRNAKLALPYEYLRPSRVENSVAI
Experiment: Inhibitory activity against conversion of [1-14C]arachidonic acid to 12-HPETE and its reduction product 12-HETE by porcine leukocyte type 12-lipoxygenase
In short: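 Porcine leukocyte cytosol (75 μg/mL) in 100 mM HEPES, 2 mM CaCl2, 1 mM MgCl2, pH 8.0. Inhibitor added in DMSO and preincubated with enzyme 5 min at 37 °C. [1-14C]arachidonic acid then added (5 μM final) and reacted 15 min. Mixture acidified, products extracted and separated by TLC, and 12-HETE conversion measured by radioactivity scanning. Incubations run in triplicate; IC50 determined from concentration series.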

| IC50 [µM] | SMILES |
| --- | --- |
| 0.06 | CCCCCCCCCCC#CCOCc1ccc(C(=O)O)cc1 |
| > 10 | CCCCCC#CCCOCc1cccc(CCC(=O)O)c1 |
| > 10 | CCCCCCCCC#CCSCc1cccc(CCC(=O)O)c1 |
| > 10 | CCCCCCCCCCC#CCOCc1ccc(CCCC(=O)O)cc1 |
| > 10 | CCCCCCCCCCCCCCC#CCOCc1ccc(CCC(=O)O)cc1 |
| 0.04 | CCCCCCCCCC/C=C/COCc1ccc(CCC(=O)O)cc1 |
| 0.32 | CCCCCCCCCCC#CCOCc1cccc(CCC(=O)O)c1 |
| 10 | CCCCCCCCC#CCOCc1cccc(CCC(=O)O)c1 |
| > 10 | CCCCCCCCCCCCCOCc1ccc(CCC(=O)O)cc1 |
| > 10 | CCCCCCC#CCOCc1cccc(CCC(=O)O)c1 |
| > 10 | CCCCCCCCCCCCCCC#CCOCc1ccc(C(=O)O)cc1 |
| 0.05 | CCCCCCCCCCC#CCOCc1ccc(CC(=O)O)cc1 |
| 5 | O=C(O)CCc1ccc(COCC#CCCCCc2ccccc2)cc1 |
| 6 | CCCCCCCC#CCOCc1ccc(C(=O)O)cc1 |
| 2.5 | CCCCCCCCCC/C=C\COCc1ccc(CCC(=O)O)cc1 |
